Source: ChEMBL document CHEMBL3044872, “Synthesis and quantitative structure-activity relationships of fluorine-containing 4,4-dihydroxylmethyl-2-aryliminooxazo(thiazo)lidines as trehalase inhibitors” (J Agric Food Chem, 2001)

Legend:
Drosophila melanogaster [1] = test: Insecticidal activity against adult Drosophila melanogaster cultured on compound-treated corn media assessed as inhibition of flight at 200 ppm after 48 hr relative to control; type: functional
Outline: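 Wild-type adult flies fed corn medium containing compound for 48 h. Flies ether-anesthetized for 2 min and glued by the abdomen to the arm of a computer-monitored flight mill; flown at 25 °C under natural light. Inhibition % = (1 − treated flight distance/untreated flight distance) × 100.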

Uncharacterized protein = target: T1, Uncharacterized protein (Sus scrofa, UniProt I3LIR5); test: Inhibition of Sus scrofa (pig) trehalase using trehaloase as substrate incubated for 15 min prior to substrate addition measured after 1.5 hr by spectrophotometric analysis
T1 sequence (I3LIR5 whole entry): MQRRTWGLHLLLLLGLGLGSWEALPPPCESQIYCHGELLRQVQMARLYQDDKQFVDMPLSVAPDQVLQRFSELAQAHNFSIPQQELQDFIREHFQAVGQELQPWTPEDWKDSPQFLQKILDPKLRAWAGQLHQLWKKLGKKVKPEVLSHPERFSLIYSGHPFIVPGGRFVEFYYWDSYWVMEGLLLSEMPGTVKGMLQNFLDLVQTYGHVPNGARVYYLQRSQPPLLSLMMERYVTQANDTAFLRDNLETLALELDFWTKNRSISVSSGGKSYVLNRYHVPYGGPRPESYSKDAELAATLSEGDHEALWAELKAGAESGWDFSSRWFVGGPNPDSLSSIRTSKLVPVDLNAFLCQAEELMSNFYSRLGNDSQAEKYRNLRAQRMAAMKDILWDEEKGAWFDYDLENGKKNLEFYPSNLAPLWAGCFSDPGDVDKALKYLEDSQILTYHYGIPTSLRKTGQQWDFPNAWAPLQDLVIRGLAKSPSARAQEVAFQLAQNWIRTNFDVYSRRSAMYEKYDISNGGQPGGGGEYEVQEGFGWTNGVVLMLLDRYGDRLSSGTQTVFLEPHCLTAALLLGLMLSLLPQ
Outline: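 Porcine trehalase (1.08 µg) in […], pH 5.5, preincubated with compound in DMSO for 15 min at 37 °C. […] added, then incubated 1.5 h at 37 °C. Stopped with Ba(OH)2/Zn(OH)2 and centrifuged. Glucose measured by glucose oxidase/peroxidase/ABTS (30 min, room temperature), A660, against a glucose standard curve. At least 5 concentrations; expressed as pIC50.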

Drosophila melanogaster [2] = test: Larvicidal activity against Drosophila melanogaster at 200 ppm relative to control; type: functional
Outline: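 One hundred wild-type eggs placed on 8 cm3 yeast/corn meal/agar medium containing compound at 200 ppm, dissolved in DMSO.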

Trehalase = target: T2, Trehalase (Bombyx mori, UniProt P32358); test: Inhibition of Bombyx mori trehalase
T2 sequence (P32358 whole entry): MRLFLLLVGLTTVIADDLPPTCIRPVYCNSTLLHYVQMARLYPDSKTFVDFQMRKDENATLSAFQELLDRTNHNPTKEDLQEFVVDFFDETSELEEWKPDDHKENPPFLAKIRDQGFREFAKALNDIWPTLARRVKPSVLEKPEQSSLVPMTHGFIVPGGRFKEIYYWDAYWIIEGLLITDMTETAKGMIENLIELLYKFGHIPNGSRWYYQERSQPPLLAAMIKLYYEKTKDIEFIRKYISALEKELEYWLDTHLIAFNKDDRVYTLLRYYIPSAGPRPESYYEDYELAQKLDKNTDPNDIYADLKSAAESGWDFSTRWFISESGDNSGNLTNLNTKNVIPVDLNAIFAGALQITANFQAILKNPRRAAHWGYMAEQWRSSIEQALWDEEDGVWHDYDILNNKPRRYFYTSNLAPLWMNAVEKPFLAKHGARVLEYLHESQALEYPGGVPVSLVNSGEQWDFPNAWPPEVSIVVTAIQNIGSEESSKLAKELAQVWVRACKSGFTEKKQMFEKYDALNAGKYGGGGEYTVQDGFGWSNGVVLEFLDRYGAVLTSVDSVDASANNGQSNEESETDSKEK

Row | Compound | IC50 (Uncharacterized protein) [µM] | inhibition at 200 ppm (Drosophila melanogaster [1]) [%] | Activity (Drosophila melanogaster [2]) [%] | IC50 (Trehalase) [µM]
1 | OCC1(CO)CS/C(=N\c2ccc(F)c(F)c2F)N1 | 708 | 26.9 | 65.3 | 
2 | OCC1(CO)CS/C(=N\c2ccccc2F)N1 | 832 | 45.4 | 66.5 | 
3 | OCC1(CO)CO/C(=N\c2ccc(F)cc2)N1 | 263 | 35.7 | 56.3 | 
4 | OCC1(CO)CS/C(=N\c2ccc(F)cc2)N1 | 575 | 37.2 | 60.4 | 
5 | OCC1(CO)CS/C(=N\c2ccc(F)cc2F)N1 | 6170 | 1.7 | 35.1 | 
6 | OCC1(CO)CO/C(=N\c2ccc(F)cc2F)N1 | 891 | 2.7 | 17.2 | 
7 | OC[C@H]1O[C@H](NC2=N[C@@H]3[C@H](O2)[C@@H](O)[C@H](O)[C@]3(O)CO)[C@H](O)[C@@H](O)[C@@H]1O [TREHAZOLIN] |  |  |  | 0.049

The remaining molecules from weak to strong by IC50 (Uncharacterized protein), led by results:

Row | IC50 (Uncharacterized protein) [µM] | Compound | inhibition at 200 ppm (Drosophila melanogaster [1]) [%] | Activity (Drosophila melanogaster [2]) [%] | IC50 (Trehalase) [µM]
8 | 240 | OCC1(CO)CS/C(=N\c2ccc(F)c(Cl)c2)N1 | 49.7 | 76 | 
9 | 85.1 | OCC1(CO)CO/C(=N\c2ccc(F)c(F)c2F)N1 | 16.6 | 50.4 | 
10 | 75.9 | OCC1(CO)CO/C(=N\c2ccccc2F)N1 | 30.7 | 45.2 | 
11 | 35.5 | OCC1(CO)CO/C(=N\c2ccc(F)c(Cl)c2)N1 | 37.2 | 65 | 
